The target of assay [1] is T1, L. blandensis dGTPase (WT) (Leeuwenhoekiella blandensis, UniProt A3XHN1).
T1 sequence (A3XHN1 3-442): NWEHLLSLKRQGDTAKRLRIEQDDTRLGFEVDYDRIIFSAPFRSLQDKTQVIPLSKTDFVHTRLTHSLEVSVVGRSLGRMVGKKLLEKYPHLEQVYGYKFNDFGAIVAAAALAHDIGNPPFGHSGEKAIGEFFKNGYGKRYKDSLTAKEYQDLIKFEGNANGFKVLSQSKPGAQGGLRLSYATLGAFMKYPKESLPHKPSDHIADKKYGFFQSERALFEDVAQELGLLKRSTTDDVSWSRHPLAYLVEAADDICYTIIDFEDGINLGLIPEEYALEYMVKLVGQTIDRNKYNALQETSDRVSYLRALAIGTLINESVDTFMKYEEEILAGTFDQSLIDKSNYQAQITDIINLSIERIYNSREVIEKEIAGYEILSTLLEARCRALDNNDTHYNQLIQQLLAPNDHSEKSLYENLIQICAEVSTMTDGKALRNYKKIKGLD
Nature of the assay: Enzyme-coupled dGTPase activity assay, WT enzyme. Type of assay: biochemical.

Assay [2] has as its system L. blandensis dGTPase R37A. Nature of the assay: Enzyme-coupled dGTPase activity assay, R37A mutant. The following applies: dATP titration at 1 mM dGTP. Type of assay: biochemical, Leeuwenhoekiella blandensis. The gist of the method:
(§1)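 Variants of residues 3–442 were made by site-directed mutagenesis, expressed in E. coli BL21(DE3), and purified by Ni–NTA and size exclusion. dATP was serially diluted into buffer containing 1 mM dGTP (100 mM Tris pH 8, 5 mM MgCl2, 125 μM MnCl2, 5 mM phosphate). Reactions started with 1:1 addition of a 2× mix (~120 nM monomer, PNP, XOD). A297 was read at 25 °C, converted to v0/[E]t, and kcat,app versus dATP was Hill-fitted for K1/2.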

The target of assay [3] is T1, L. blandensis dGTPase (WT). Nature of the assay: HPLC dGTPase activity assay, WT enzyme. Type of assay: biochemical. The following applies: mixture of eight standard dNTPs and NTPs, 1 mM each, 1 h.
The target in assay [4] is T2, L. blandensis dGTPase V74Q (Leeuwenhoekiella blandensis, UniProt A3XHN1, V74Q).
T2 sequence (A3XHN1 3-442 V74Q): T1 sequence (A3XHN1 3-442)
Nature of the assay: Enzyme-coupled dGTPase activity assay, V74Q mutant. In kind it is biochemical. The gist of the method: as §1

Assay [5] deals with T3, L. blandensis dGTPase F40N (Leeuwenhoekiella blandensis, UniProt A3XHN1, F40N).
T3 sequence (A3XHN1 3-442 F40N): T1 sequence (A3XHN1 3-442)
Nature of the assay: Enzyme-coupled dGTPase activity assay, F40N mutant. In kind it is biochemical. The following applies: dATP titration at 1 mM dGTP. The method in brief:
as §1

For assay [6], the target named is T4, L. blandensis dGTPase R28A (Leeuwenhoekiella blandensis, UniProt A3XHN1, R28A).
T4 sequence (A3XHN1 3-442 R28A): T1 sequence (A3XHN1 3-442)
Nature of the assay: Enzyme-coupled dGTPase activity assay, R28A mutant. Type of assay: biochemical. The following applies: dATP titration at 1 mM dGTP. The method in brief:
as §1

In assay [7] the target is Leeuwenhoekiella blandensis MED217 dGTPase (SAMHD1 homolog), wild type, residues 3 to 442 (Leeuwenhoekiella blandensis MED217). The experiment in a line: crystal structure.
Assay [8] has the same target. Nature of the assay: cryo-EM structure.

“Also recorded” adds a separate entry of the source.

For orientation: EC50 means the midpoint of the concentration-response curve. A lower EC50 goes with greater potency. What is called stoichiometry N is a count of units in the complex or per binding partner.

In the case of `Nc1ncnc2c1ncn2[C@H]1C[C@H](O)[C@@H](COP(=O)(O)OP(=O)(O)OP(=O)(O)O)O1` [dATP], the 50% effective concentration (EC50) in assay [1] is 36 ± 3 µM; in assay [4] it was 180 ± 16 µM. Besides, the “increase of dGTPase kcat by dATP” value in assay [1] (WT, 500 µM dATP versus dGTP-only) was approximately 50%. In addition, the “fold activation of turnover rate by dATP” value is given as approximately 1.6 fold in assay [1] (WT, calculated with n^H = 2, dGTP concentration at saturation) and “more than threefold” in assay [1] (WT, calculated with n^H = 2, dGTP less than ~160 µM). For the same compound, the “n^H (Hill coefficient) of activation by dATP” value in assay [1] (WT, dATP titration at 1 mM dGTP) is listed as 1.3 ± 0.1. Further, the “activation by dATP” value in assay [2] is “eliminate activation by dATP; also recorded: not activated by dATP”; in assay [5], “eliminated allosteric activation by dATP”; in assay [6], “eliminate activation by dATP; also recorded: not activated by dATP”. Also, the hydrolysis as substrate result in assay [3] is given as “not used as a substrate”.
With “Leeuwenhoekiella blandensis MED217 dGTPase (SAMHD1 homolog), wild type, residues 3 to 442 (enzyme)”, the stoichiometry N in assay [7] and in assay [8] was 6 throughout.

These data come from paper PMC9257424 (The Journal of Biological Chemistry, 2022).
